The source made the active and inactive calls. The calls are words filed in the database; no cut-off is given here.
Columns and labels:
Vaccinia virus [1] = test: Antiviral activity against Vaccinia virus WR in BSC1 cells assessed as reduction in plaque formation after 20 hrs; type: functional, organism-based; settings: Orthopoxvirus vaccinia, BSC-1, 20 h
Vaccinia virus [2] = test: Antiviral activity against Vaccinia virus WR in BSC1 cells assessed as retention of antiviral potency by measuring exogenous double stranded DNA trapping; type: functional, organism-based; settings: Orthopoxvirus vaccinia, BSC-1
[3] = Cytotoxicity against african green monkey BSC1 cells after 20 hrs WST-1 based assay; type: cell-based, BSC-1; settings: chlorocebus aethiops, read-out: TC50
Summary of the method: (§1)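 Uninfected BS-C-1 cells in phenol red-free medium, seeded 5000 (20 h), 1000 (3-day) or 200 (5-day) cells/well, exposed next day to compound in two-fold serial dilutions (top 200 µM; 1% DMSO final) at 37°C. WST-1 added 30 min, A450 read. Triplicates; percent cytotoxicity vs DMSO fitted four-parameter sigmoidal for TC50.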

Vaccinia virus [4] = test: Antiviral activity against Vaccinia virus WR in BSC1 cells assessed as protection from virus-induced lysis of cell monolayer after 20 hrs; type: functional, organism-based; settings: Orthopoxvirus vaccinia, BSC-1, 20 h
Vaccinia virus [5] = test: Antiviral activity against Vaccinia virus WR in BSC1 cells assessed as protection from virus-induced lysis of cell monolayer up to 200 uM after 20 hrs; type: functional, organism-based; settings: Orthopoxvirus vaccinia, BSC-1
Vaccinia virus [6] = test: Antiviral activity against Vaccinia virus WR in BSC1 cells assessed as reduction in plaque formation up to 200 uM after 20 hrs; type: functional, organism-based; settings: Orthopoxvirus vaccinia, BSC-1
[7] = Cytotoxicity against african green monkey BSC1 cells up to 200 uM after 20 to 120 hrs WST-1 based assay; type: cell-based; settings: chlorocebus aethiops, bsc-1; summary of the method: as §1
Vaccinia virus [8] = test: Inhibition of Vaccinia virus DNA synthesis in by rapid plate assay; type: functional, organism-based; settings: Orthopoxvirus vaccinia
[9] = Selectivity index, TC50 for african green monkey BSC1 cells after 20 hrs to EC50 for Vaccinia virus WR in BSC1 cells after 20 hrs by cell protection assay; type: toxicity, cell-based, BSC-1; settings: read-out: Selectivity Index
[10] = Cytotoxicity against african green monkey BSC1 cells after 120 hrs WST-1 based assay; type: cell-based, BSC-1; settings: chlorocebus aethiops, read-out: TC50; summary of the method: as §1
[11] = Cytotoxicity against african green monkey BSC1 cells after 72 hrs WST-1 based assay; type: cell-based, BSC-1; settings: chlorocebus aethiops, read-out: TC50; summary of the method: as §1

**Q.** Which EC50 (Vaccinia virus [1]) does the source give for `CN1CCN(c2cc(-c3ccc(F)cc3)nc(-c3ccccc3)n2)CC1` here?
**A.** 6 µM

**Q.** And the Activity (Vaccinia virus [2])?
**A.** inactive

**Q.** And the CC50 at 20 h [3]?
**A.** 23 µM

**Q.** And the EC50 (Vaccinia virus [4])?
**A.** 12 µM

**Q.** Which results are given for `CN(C)Cc1ccc2ccc3cccc4ccc1c2c34`?
**A.** EC50 (Vaccinia virus [1]): 10 µM; Activity (Vaccinia virus [2]): inactive; CC50 at 20 h [3]: 20 µM; EC50 (Vaccinia virus [4]): 25 µM

**Q.** What does the source list for `CC[n+]1cc(/C=C2\SC=CN2C)c(C)c2cc(OC)c3ccccc3c21`?
**A.** Activity (Vaccinia virus [5]): inactive; Activity (Vaccinia virus [6]): inactive; Activity [7]: Toxic; IC50 (Vaccinia virus [8]): 3.5 µM

**Q.** Which results are given for `Cc1nc2ccccc2c2oc(C(=O)NCCN(C)C3CCCCC3)cc12`?
**A.** EC50 (Vaccinia virus [1]): 25 µM; Activity (Vaccinia virus [2]): inactive; CC50 at 20 h [3]: 143 µM; EC50 (Vaccinia virus [4]): 41 µM

**Q.** What does the source list for `BrCc1ccc(-c2noc(-c3ccncc3)n2)cc1`?
**A.** Activity (Vaccinia virus [5]): inactive; Activity (Vaccinia virus [6]): inactive; Activity [7]: Toxic; IC50 (Vaccinia virus [8]): 1.3 µM

**Q.** Which selectivity ratio at 20 h [9] does the source give for `Cc1csc2c(N3CCN(C(=O)NC(C)(C)C)CC3)ncnc12` here?
**A.** 3.1

**Q.** And the EC50 (Vaccinia virus [1])?
**A.** 15 µM

**Q.** And the CC50 at 120 h [10]?
**A.** 40 µM

**Q.** And the Activity (Vaccinia virus [2])?
**A.** Active

**Q.** What about the IC50 (Vaccinia virus [8]) of the same compound?
**A.** 12 µM

**Q.** What about the CC50 at 20 h [3] of the same compound?
**A.** 157 µM

**Q.** And the EC50 (Vaccinia virus [4])?
**A.** 50 µM

**Q.** Which Activity (Vaccinia virus [5]) does the source give for `Cc1cc(NCCN2CCCCC2)c2ccc3ccccc3c2n1` here?
**A.** inactive

**Q.** And the Activity (Vaccinia virus [6])?
**A.** inactive

**Q.** What about the Activity [7] of the same compound?
**A.** Toxic

**Q.** And the IC50 (Vaccinia virus [8])?
**A.** 6 µM

**Q.** With `Nc1ccn(C[C@@H](CO)OCP(=O)(O)O)c(=O)n1` [CIDOFOVIR] as the compound, how does the selectivity ratio at 20 h [9] read?
**A.** > 3.8

**Q.** What about the EC50 (Vaccinia virus [1]) of the same compound?
**A.** 50 µM

**Q.** And the CC50 at 120 h [10]?
**A.** 300 µM

**Q.** What about the CC50 at 72 h [11] of the same compound?
**A.** > 500 µM

**Q.** And the Activity (Vaccinia virus [2])?
**A.** Active

**Q.** And the CC50 at 20 h [3]?
**A.** > 500 µM

**Q.** With `CN(C)CC/N=c1\cc(-c2ccccc2)oc2ccc(Cl)cc12` as the compound, how does the Activity (Vaccinia virus [5]) read?
**A.** inactive

**Q.** And the Activity (Vaccinia virus [6])?
**A.** inactive

**Q.** What about the Activity [7] of the same compound?
**A.** Toxic

**Q.** And the IC50 (Vaccinia virus [8])?
**A.** 6.7 µM

**Q.** With `O=C(O)c1ccc(CS(=O)(=O)c2ccccc2)o1` as the compound, how does the Activity (Vaccinia virus [5]) read?
**A.** inactive

**Q.** And the Activity (Vaccinia virus [6])?
**A.** inactive

**Q.** What about the Activity [7] of the same compound?
**A.** Toxic

**Q.** And the IC50 (Vaccinia virus [8])?
**A.** 7.4 µM

**Q.** Which results are given for `CCOC(=O)c1cnc2c(C)c(C)ccc2c1NCCCN(C)C`?
**A.** Activity (Vaccinia virus [5]): inactive; Activity (Vaccinia virus [6]): inactive; Activity [7]: Toxic; IC50 (Vaccinia virus [8]): 5 µM

**Q.** For `Cc1ccc2nc(Cl)c3cc(C(=O)N(CCN(C)C)Cc4ccco4)sc3c2c1`, which Activity (Vaccinia virus [5]) is on record?
**A.** inactive

**Q.** What about the Activity (Vaccinia virus [6]) of the same compound?
**A.** inactive

**Q.** And the Activity [7]?
**A.** Toxic

**Q.** What about the IC50 (Vaccinia virus [8]) of the same compound?
**A.** 10 µM

**Q.** What does the source list for `N=C1/C(=C/c2coc3ccccc3c2=O)C(=O)N=C2SC=NN12`?
**A.** selectivity ratio at 20 h [9]: > 1; CC50 at 120 h [10]: 50 µM; CC50 at 72 h [11]: > 200 µM; Activity (Vaccinia virus [2]): Active; IC50 (Vaccinia virus [8]): 75 µM; CC50 at 20 h [3]: > 200 µM

**Q.** What does the source list for `CC(C)Nc1ccc(Nc2ccnc3cc4ccccc4cc23)cc1`?
**A.** Activity (Vaccinia virus [5]): inactive; Activity (Vaccinia virus [6]): inactive; Activity [7]: Toxic; IC50 (Vaccinia virus [8]): 4.1 µM

**Q.** With `COc1ccc2nc(NC(=N)N)nc(C)c2c1` as the compound, how does the Activity (Vaccinia virus [5]) read?
**A.** inactive

**Q.** What about the Activity (Vaccinia virus [6]) of the same compound?
**A.** inactive

**Q.** What about the Activity [7] of the same compound?
**A.** Toxic

**Q.** What about the IC50 (Vaccinia virus [8]) of the same compound?
**A.** 7.4 µM

**Q.** Which selectivity ratio at 20 h [9] does the source give for `Cc1ccc2c(Sc3ccc(Cl)cc3)c(C(=O)O)[nH]c2c1` here?
**A.** > 1.5

**Q.** And the EC50 (Vaccinia virus [1])?
**A.** 75 µM

**Q.** What about the CC50 at 120 h [10] of the same compound?
**A.** 120 µM

**Q.** What about the CC50 at 72 h [11] of the same compound?
**A.** 174 µM

**Q.** What about the Activity (Vaccinia virus [2]) of the same compound?
**A.** Active

**Q.** And the IC50 (Vaccinia virus [8])?
**A.** 43 µM

**Q.** And the CC50 at 20 h [3]?
**A.** > 200 µM

**Q.** For `CC1CCCC(C)N1CCNc1nc2ccccc2c2nc(-c3ccccc3)nn12` (stereo not given), which Activity (Vaccinia virus [5]) is on record?
**A.** inactive

**Q.** And the Activity (Vaccinia virus [6])?
**A.** inactive

**Q.** What about the Activity [7] of the same compound?
**A.** Toxic

**Q.** What about the IC50 (Vaccinia virus [8]) of the same compound?
**A.** 7.3 µM

**Q.** Which EC50 (Vaccinia virus [1]) does the source give for `N/N=C1\CCCc2c1[nH]c1ccc(C(=O)NN)cc21` here?
**A.** 100 µM

**Q.** And the CC50 at 72 h [11]?
**A.** 35 µM

**Q.** What about the Activity (Vaccinia virus [2]) of the same compound?
**A.** inactive

**Q.** And the CC50 at 20 h [3]?
**A.** > 200 µM

**Q.** And the EC50 (Vaccinia virus [4])?
**A.** 193 µM

**Q.** Which results are given for `CCN(CC)CCCNc1nc2cc(OC)c(OC)cc2c2nc(-c3ccccc3)nn12`?
**A.** Activity (Vaccinia virus [5]): inactive; Activity (Vaccinia virus [6]): inactive; Activity [7]: Toxic; IC50 (Vaccinia virus [8]): 5.9 µM

**Q.** What does the source list for `CN(C)c1ccc(-c2cccc(-c3ccc(N(C)C)cc3)[o+]2)cc1`?
**A.** Activity (Vaccinia virus [5]): inactive; Activity (Vaccinia virus [6]): inactive; Activity [7]: Toxic; IC50 (Vaccinia virus [8]): 3 µM

**Q.** Which results are given for `COC(=O)c1c(NC(=O)c2ccc(OC)cc2)sc2c1CCN(C(C)C)C2`?
**A.** EC50 (Vaccinia virus [1]): 25 µM; Activity (Vaccinia virus [2]): inactive; CC50 at 20 h [3]: 87 µM; EC50 (Vaccinia virus [4]): 40 µM

**Q.** With `CCC/N=c1\cc(-c2ccccc2)oc2ccc(C)cc12` as the compound, how does the EC50 (Vaccinia virus [1]) read?
**A.** 25 µM

**Q.** And the CC50 at 120 h [10]?
**A.** 10 µM

**Q.** What about the Activity (Vaccinia virus [2]) of the same compound?
**A.** inactive

**Q.** What about the CC50 at 20 h [3] of the same compound?
**A.** > 200 µM

**Q.** What about the EC50 (Vaccinia virus [4]) of the same compound?
**A.** 57 µM

**Q.** What does the source list for `CCOC(=O)c1c(NC(=O)/C=C/C(=O)O)sc(C)c1-c1ccccc1`?
**A.** EC50 (Vaccinia virus [1]): 25 µM; Activity (Vaccinia virus [2]): Active; IC50 (Vaccinia virus [8]): 374 µM; CC50 at 20 h [3]: 159 µM; EC50 (Vaccinia virus [4]): 30 µM

**Q.** With `CC1=CC(C)(C)N=C(Nc2nc(C)c3cc(C)cc(C)c3n2)N1` as the compound, how does the Activity (Vaccinia virus [5]) read?
**A.** inactive

**Q.** What about the Activity (Vaccinia virus [6]) of the same compound?
**A.** inactive

**Q.** What about the Activity [7] of the same compound?
**A.** Toxic

**Q.** And the IC50 (Vaccinia virus [8])?
**A.** 5.3 µM

**Q.** Which results are given for `O=C(O)Cn1c2ccc(Cl)cc2c2nc3ccccc3nc21`?
**A.** EC50 (Vaccinia virus [1]): 50 µM; CC50 at 120 h [10]: 30 µM; CC50 at 72 h [11]: 13 µM; Activity (Vaccinia virus [2]): Active; CC50 at 20 h [3]: > 100 µM; EC50 (Vaccinia virus [4]): 100 µM

Source: ChEMBL document CHEMBL1140145, “Identification of non-nucleoside DNA synthesis inhibitors of vaccinia virus by high-throughput screening” (J Med Chem, 2008)
